This passage reports MIC results from ChEMBL document CHEMBL1126564, “Synthesis and antimicrobial evaluation of a series of 7-[3-amino (or aminomethyl)-4-aryl (or cyclopropyl)-1-pyrrolidinyl]-4-quinolone- and -1,8-naphthyridone-3-carboxylic acids” (1993).

Format in all cases: functional
One assay has as its system Escherichia coli. In words: Minimum inhibitory concentration against Escherichia coli Vogel. Conditions: Escherichia coli; read-out: MIC. The method in brief:
(§1)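 Standard microdilution method against a panel of five Gram-negative and five Gram-positive bacterial strains. The MIC (µg/mL) was recorded for each strain.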

In the next assay the test system is Enterococcus faecalis. Put plainly: Minimum inhibitory concentration against […] MGH-2. Conditions: Enterococcus faecalis; read-out: MIC. The method, boiled down: as §1
A further assay concerns Enterobacter cloacae. Put plainly: Minimum inhibitory concentration against […] MA-2646. The settings on record: Enterobacter cloacae; read-out: MIC. The method in brief: as §1
In a further assay the test system is Klebsiella pneumoniae. Put plainly: Minimum inhibitory concentration against Klebsiella pneumoniae MGH-2. The settings on record: Klebsiella pneumoniae; read-out: MIC. The method in brief: as §1
In the next assay the test system is Pseudomonas aeruginosa. Put plainly: Minimum inhibitory concentration against Pseudomonas aeruginosa UI-18. The settings on record: Pseudomonas aeruginosa; read-out: MIC. The method, boiled down: as §1
The next assay relates to Providencia rettgeri. Put plainly: Minimum inhibitory concentration against Providencia rettgeri M-1771. The settings on record: Providencia rettgeri; read-out: MIC. The method, boiled down: as §1
A further assay deals with Streptococcus pneumoniae. In words: Minimum inhibitory concentration against Streptococcus pneumoniae SV-1. Conditions: Streptococcus pneumoniae; read-out: MIC. The method, boiled down:
as §1

Assay [1] concerns Staphylococcus aureus. In words: Minimum inhibitory concentration against Staphylococcus aureus H-228. The settings on record: Staphylococcus aureus; read-out: MIC. The method, boiled down: as §1
The subject of the next assay is Streptococcus pyogenes. In words: Minimum inhibitory concentration against Streptococcus pyogenes C-203. Conditions: Streptococcus pyogenes; read-out: MIC. The method in brief:
as §1

Assay [2] deals with Staphylococcus aureus. Put plainly: Minimum inhibitory concentration against Staphylococcus aureus UC-76. The settings on record: Staphylococcus aureus; read-out: MIC. The method in brief:
as §1

SMILES strings stand for the structures. Values after ≈ are worked out from the molar mass of the structure shown.

In general, MIC refers to the lowest concentration found to suppress growth. As for `CC(C)c1ccc(C2CN(c3nc4c(cc3F)c(=O)c(C(=O)O)cn4C3CC3)CC2N)cc1` (trans isomer), the MIC in the assay on Escherichia coli worked out at 0.4 µg/mL (≈ 0.888 µM); in the assay with Enterococcus faecalis, 0.4 µg/mL (≈ 0.888 µM); in the assay with Enterobacter cloacae it was 0.8 µg/mL (≈ 1.78 µM); in the assay with Klebsiella pneumoniae, 0.8 µg/mL (≈ 1.78 µM); in the assay with Pseudomonas aeruginosa it was 6.3 µg/mL (≈ 14 µM); in the assay with Providencia rettgeri, 1.6 µg/mL (≈ 3.55 µM). The MIC in the assay with Streptococcus pneumoniae amounted to 0.4 µg/mL (≈ 0.888 µM); in the assay on Staphylococcus aureus [1], 0.2 µg/mL (≈ 0.444 µM); with Streptococcus pyogenes, 0.4 µg/mL (≈ 0.888 µM); with Staphylococcus aureus [2] it was 0.1 µg/mL (≈ 0.222 µM).

In the case of `NCC1CN(c2c(F)cc3c(=O)c(C(=O)O)cn(C4CC4)c3c2F)CC1c1ccco1` (stereo not given), the MIC with Escherichia coli was found to be 0.05 µg/mL (≈ 0.116 µM); in the assay with Enterococcus faecalis it was 0.013 µg/mL (≈ 0.0303 µM); in the assay on Enterobacter cloacae, 0.05 µg/mL (≈ 0.116 µM); with Klebsiella pneumoniae, 0.1 µg/mL (≈ 0.233 µM); with Pseudomonas aeruginosa, 0.4 µg/mL (≈ 0.931 µM); in the assay with Providencia rettgeri, 0.1 µg/mL (≈ 0.233 µM). Further, the MIC worked out at 0.006 µg/mL (≈ 0.014 µM) in the assay on Streptococcus pneumoniae, 0.025 µg/mL (≈ 0.0582 µM) with Staphylococcus aureus [1], 0.013 µg/mL (≈ 0.0303 µM) with Streptococcus pyogenes and 0.003 µg/mL (≈ 0.00699 µM) in the assay with Staphylococcus aureus [2].

Consider `NCC1CN(c2c(F)c(N)c3c(=O)c(C(=O)O)cn(C4CC4)c3c2F)CC1c1ccccc1` (trans isomer), for which the MIC with Escherichia coli was found to be 0.025 µg/mL (≈ 0.055 µM); with Enterococcus faecalis, 0.013 µg/mL (≈ 0.0286 µM); in the assay on Enterobacter cloacae, 0.05 µg/mL (≈ 0.11 µM); with Klebsiella pneumoniae, 0.05 µg/mL (≈ 0.11 µM); in the assay on Pseudomonas aeruginosa, 0.8 µg/mL (≈ 1.76 µM); with Providencia rettgeri, 0.1 µg/mL (≈ 0.22 µM). Also, the MIC with Streptococcus pneumoniae stood at 0.003 µg/mL (≈ 0.0066 µM); in the assay on Staphylococcus aureus [1], 0.006 µg/mL (≈ 0.0132 µM); with Streptococcus pyogenes it was 0.006 µg/mL (≈ 0.0132 µM); in the assay with Staphylococcus aureus [2], 0.003 µg/mL (≈ 0.0066 µM).

`CN(C)c1ccc(C2CN(c3nc4c(cc3F)c(=O)c(C(=O)O)cn4C3CC3)CC2N)cc1` (trans isomer): the MIC with Escherichia coli was 0.2 µg/mL (≈ 0.443 µM); with Enterococcus faecalis, 0.2 µg/mL (≈ 0.443 µM); in the assay on Enterobacter cloacae it was 0.2 µg/mL (≈ 0.443 µM); in the assay with Klebsiella pneumoniae, 0.4 µg/mL (≈ 0.886 µM); in the assay on Pseudomonas aeruginosa, 3.1 µg/mL (≈ 6.87 µM); with Providencia rettgeri, 0.4 µg/mL (≈ 0.886 µM). The MIC in the assay with Streptococcus pneumoniae came out at 0.2 µg/mL (≈ 0.443 µM); in the assay with Staphylococcus aureus [1], 0.05 µg/mL (≈ 0.111 µM); in the assay with Streptococcus pyogenes, 0.2 µg/mL (≈ 0.443 µM); in the assay on Staphylococcus aureus [2], 0.025 µg/mL (≈ 0.0554 µM).

For the compound `NC1CN(c2c(F)cc3c(=O)c(C(=O)O)cn(C4CC4)c3c2F)CC1c1ccc(Cl)c(Cl)c1` (trans isomer), the MIC in the assay with Escherichia coli is 0.1 µg/mL (≈ 0.202 µM); with Enterococcus faecalis, 0.1 µg/mL (≈ 0.202 µM); with Enterobacter cloacae it was 0.2 µg/mL (≈ 0.405 µM); in the assay with Klebsiella pneumoniae, 0.2 µg/mL (≈ 0.405 µM); with Pseudomonas aeruginosa, 1.6 µg/mL (≈ 3.24 µM); in the assay with Providencia rettgeri it was 0.2 µg/mL (≈ 0.405 µM). Also, the MIC in the assay on Streptococcus pneumoniae was determined as 0.1 µg/mL (≈ 0.202 µM); in the assay on Staphylococcus aureus [1] it was 0.05 µg/mL (≈ 0.101 µM); in the assay with Streptococcus pyogenes it was 0.1 µg/mL (≈ 0.202 µM); in the assay on Staphylococcus aureus [2], 0.013 µg/mL (≈ 0.0263 µM).

On to `COC(=O)c1ccc(C2CN(c3nc4c(cc3F)c(=O)c(C(=O)O)cn4C3CC3)CC2N)cc1` (trans isomer), for which the MIC is 0.4 µg/mL (≈ 0.858 µM) in the assay with Escherichia coli; 0.4 µg/mL (≈ 0.858 µM) in the assay with Enterococcus faecalis; 0.4 µg/mL (≈ 0.858 µM) in the assay with Enterobacter cloacae; 0.4 µg/mL (≈ 0.858 µM) in the assay on Klebsiella pneumoniae; 3.1 µg/mL (≈ 6.65 µM) in the assay on Pseudomonas aeruginosa; 0.8 µg/mL (≈ 1.72 µM) in the assay with Providencia rettgeri. The MIC with Streptococcus pneumoniae was 0.8 µg/mL (≈ 1.72 µM); in the assay with Staphylococcus aureus [1], 0.2 µg/mL (≈ 0.429 µM); with Streptococcus pyogenes, 0.8 µg/mL (≈ 1.72 µM); in the assay on Staphylococcus aureus [2], 0.1 µg/mL (≈ 0.214 µM).

Turning to `NCC1CN(c2nc3c(cc2F)c(=O)c(C(=O)O)cn3C2CC2)CC1c1ccc(N)cc1` (cis isomer), the minimum inhibitory concentration (MIC) in the assay on Escherichia coli is 0.2 µg/mL (≈ 0.457 µM); with Enterococcus faecalis, 0.1 µg/mL (≈ 0.229 µM); in the assay with Enterobacter cloacae, 0.2 µg/mL (≈ 0.457 µM); in the assay on Klebsiella pneumoniae it was 0.4 µg/mL (≈ 0.914 µM); with Pseudomonas aeruginosa it was 1.6 µg/mL (≈ 3.66 µM); in the assay on Providencia rettgeri it was 0.8 µg/mL (≈ 1.83 µM). The MIC with Streptococcus pneumoniae is 0.05 µg/mL (≈ 0.114 µM); in the assay on Staphylococcus aureus [1] it was 0.2 µg/mL (≈ 0.457 µM); with Streptococcus pyogenes, 0.05 µg/mL (≈ 0.114 µM); with Staphylococcus aureus [2], 0.025 µg/mL (≈ 0.0571 µM).

On to `Nc1c(F)c(N2CC(N)C(c3ccccc3)C2)c(F)c2c1c(=O)c(C(=O)O)cn2C1CC1` (stereo not given), for which the MIC in the assay with Escherichia coli was 0.025 µg/mL (≈ 0.0568 µM); in the assay with Enterococcus faecalis, 0.05 µg/mL (≈ 0.114 µM); in the assay on Enterobacter cloacae, 0.025 µg/mL (≈ 0.0568 µM); with Klebsiella pneumoniae, 0.05 µg/mL (≈ 0.114 µM); in the assay with Pseudomonas aeruginosa it was 0.8 µg/mL (≈ 1.82 µM); with Providencia rettgeri, 0.1 µg/mL (≈ 0.227 µM). Further, the minimum inhibitory concentration (MIC) was 0.05 µg/mL (≈ 0.114 µM) with Streptococcus pneumoniae, 0.013 µg/mL (≈ 0.0295 µM) in the assay with Staphylococcus aureus [1], 0.1 µg/mL (≈ 0.227 µM) in the assay with Streptococcus pyogenes and 0.006 µg/mL (≈ 0.0136 µM) in the assay with Staphylococcus aureus [2].

On to `NCc1cccc(C2CN(c3c(F)cc4c(=O)c(C(=O)O)cn(C5CC5)c4c3F)CC2CN)c1` (trans isomer), for which the MIC with Escherichia coli was 1.6 µg/mL (≈ 3.42 µM); in the assay with Enterococcus faecalis, 0.8 µg/mL (≈ 1.71 µM); in the assay with Enterobacter cloacae, 1.6 µg/mL (≈ 3.42 µM); in the assay with Klebsiella pneumoniae, 1.6 µg/mL (≈ 3.42 µM); with Pseudomonas aeruginosa it was 6.3 µg/mL (≈ 13.4 µM); in the assay with Providencia rettgeri, 3.1 µg/mL (≈ 6.62 µM). Besides, the MIC was 0.2 µg/mL (≈ 0.427 µM) in the assay with Streptococcus pneumoniae, 1.6 µg/mL (≈ 3.42 µM) in the assay with Staphylococcus aureus [1], 0.1 µg/mL (≈ 0.213 µM) in the assay on Streptococcus pyogenes and 0.2 µg/mL (≈ 0.427 µM) in the assay on Staphylococcus aureus [2].

Regarding `NC1CN(c2nc3c(cc2F)c(=O)c(C(=O)O)cn3C2CC2)CC1c1ccc(O)cc1` (trans isomer), the MIC in the assay with Escherichia coli was determined as 0.1 µg/mL (≈ 0.236 µM); in the assay on Enterococcus faecalis, 0.1 µg/mL (≈ 0.236 µM); in the assay with Enterobacter cloacae, 0.1 µg/mL (≈ 0.236 µM); in the assay on Klebsiella pneumoniae, 0.2 µg/mL (≈ 0.471 µM); in the assay with Pseudomonas aeruginosa, 1.6 µg/mL (≈ 3.77 µM); in the assay on Providencia rettgeri it was 0.4 µg/mL (≈ 0.942 µM). Besides, the MIC in the assay on Streptococcus pneumoniae was 0.2 µg/mL (≈ 0.471 µM); in the assay on Staphylococcus aureus [1], 0.4 µg/mL (≈ 0.942 µM); in the assay on Streptococcus pyogenes, 0.2 µg/mL (≈ 0.471 µM); in the assay with Staphylococcus aureus [2], 0.1 µg/mL (≈ 0.236 µM).
